Paper PMC9305876 (International Journal of Cosmetic Science, 2022)

Assays:
[1] = target: T1, recombinant human tyrosinase (Homo sapiens, UniProt P14679); test: biochemical
T1 sequence (P14679 19-476 limits assumed): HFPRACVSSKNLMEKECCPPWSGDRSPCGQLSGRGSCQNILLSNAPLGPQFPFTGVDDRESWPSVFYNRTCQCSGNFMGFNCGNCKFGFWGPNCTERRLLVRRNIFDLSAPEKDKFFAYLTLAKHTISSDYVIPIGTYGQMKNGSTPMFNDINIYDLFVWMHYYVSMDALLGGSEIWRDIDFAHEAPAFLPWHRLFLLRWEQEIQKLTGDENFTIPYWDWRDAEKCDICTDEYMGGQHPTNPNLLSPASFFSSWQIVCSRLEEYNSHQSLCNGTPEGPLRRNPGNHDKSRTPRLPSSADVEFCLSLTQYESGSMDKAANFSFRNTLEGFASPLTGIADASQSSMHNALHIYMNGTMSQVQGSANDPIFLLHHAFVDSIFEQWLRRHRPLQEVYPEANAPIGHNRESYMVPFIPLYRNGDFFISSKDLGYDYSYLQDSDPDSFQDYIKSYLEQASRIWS

[2] = test system: primary human epidermal melanocytes; test: Melanin content assay in melanocyte cultures; format: cell-based; conditions: for reduction in melanin synthesis: 72 h; for inhibition of melanin production in melanocytes: 72 h of treatment, at similar doses, mean ± SD
[3] = test system: primary melanocytes; test: Cell viability; format: cell-based, human
Outline: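 Neonatal foreskin primary human epidermal melanocytes at passages 4–6 were grown in Medium 254‑CF with melanocyte growth supplement at 37°C and 5% CO2. They were exposed to test compound for 72 h, starting 24 h after plating, alongside 0.1% (v/v) DMSO or medium vehicle controls. Cells were washed in Ca/Mg‑free PBS and loaded with 1 µM Calcein‑AM for 30 min at 37°C, protected from light. Fluorescence was read at ex 490/em 520 nm, with cell‑free blank wells.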

| IC50 [1] | Compound | reduction in melanin synthesis ([2]; 4‐HR alone (comparator to 1 µM in combination)) | inhibition of melanin production in melanocytes [2] | maximum non‐cytotoxic dose for primary melanocytes [3] | reduction in melanin synthesis ([2]; niacinamide alone (comparator to 10 mM in combination)) |
| --- | --- | --- | --- | --- | --- |
| 16 µM | CCCCCCc1ccc(O)cc1O [4‐HR, 4‐hexylresorcinol] | 7.3 ± 3% | 35 ± 1.9% | 10 µM | – |
| 13 µM | CCCCc1ccc(O)cc1O [4‐BR, 4‐butylresorcinol] | – | 28.6 ± 3% | – | – |
| – | NC(=O)c1cccnc1 [niacinamide] | – | – | 10000 µM | 7.2 ± 4.3% |
| > 1000 µM | Oc1ccc(O)cc1 [Hydroquinone, hydroquinone] | – | – | – | – |
